The text below walks through data of ChEMBL document CHEMBL3102766, “Thiodiketopiperazines from the marine-derived fungus Phoma sp. OUCMDZ-1847” (J Nat Prod, 2014).

Structures are written as SMILES. Active and inactive are the calls of the source. No cut-off for these calls is given here.

Format in all cases: functional, cell-based
The test system of one test is HL-60. The test is described as follows: Cytotoxicity against human HL60 cells after 72 hrs by MTT assay. Particulars: for IC50: HL-60, 72 h. (Tetrazolium assays rely on reduction of a dye to a coloured formazan, in cell work by metabolically active cells.)
For the next test, the system named is MGC-803. The test is described as follows: Cytotoxicity against human MGC803 cells after 24 hrs by SRB assay. Particulars: for IC50: MGC-803, 24 h. The method in brief:
(§1)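 Cytotoxicity against the tumor cell lines was read out by the SRB method, with adriamycin run as the positive control.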
On the technique in general: Sulforhodamine B stains cellular protein and so reports cell mass.

The test system of another test is HCT-116. Nature of the test: Cytotoxicity against human HCT116 cells after 72 hrs by MTT assay. To be noted: for IC50: HCT-116, 72 h.
Another test has as its system K562. Nature of the test: Cytotoxicity against human K562 cells after 72 hrs by MTT assay. To be noted: for IC50: K562, 72 h.
For a further test, the system named is A549. The test is described as follows: Cytotoxicity against human A549 cells after 24 hrs by SRB assay. Particulars: for IC50: A549, 24 h. The gist of the method:
as §1

Broadly, the IC50 is the concentration that inhibits the measured activity by half. On to `O=C1C=C[C@H](O)[C@@H]2[C@@H]1C[C@@]13SS[C@]4(C[C@H]5C(=O)C[C@H](O)[C@H](O)[C@H]5N4C1=O)C(=O)N23`, for which the IC50 is 3.5 µM with HL-60; 3.4 µM in the test with MGC-803; 7.1 µM in the test with HCT-116; over 10 µM with K562; over 10 µM in the test with A549.

Consider `O=C1C[C@@H]2S[C@@]34C[C@@H]1[C@@H]([C@H]2O)N3C(=O)[C@@]12C[C@H]3C(=O)C[C@H](S1)[C@H](O)[C@H]3N2C4=O`, for which the result in the test on HL-60, in the test on MGC-803, in the test on HCT-116, with K562 and in the test on A549 was inactive.

For `O=C1C=C[C@H](O)[C@@H]2[C@@H]1C[C@@]13SS[C@]4(C[C@H]5C(=O)C=C[C@H](O)[C@H]5N4C1=O)C(=O)N23`, the IC50 was 1.6 µM in the test with HL-60; 5.2 µM with MGC-803; over 10 µM in the test on HCT-116; 4.6 µM in the test on K562; over 10 µM with A549.

For `O=C1C[C@H]2SS[C@@]34C[C@@H]1[C@@H]([C@H]2O)N3C(=O)[C@@]12C[C@H]3C(=O)C[C@@H](S1)[C@H](O)[C@H]3N2C4=O`, the result with HL-60, in the test with MGC-803, in the test with HCT-116, in the test on K562 and with A549 was inactive.

Take `O=C1C[C@@H]2SS[C@@]34C[C@@H]1[C@@H]([C@H]2O)N3C(=O)[C@@]12C[C@H]3C(=O)[C@H](S1)[C@H](O)[C@H](O)[C@H]3N2C4=O`: the outcome in the test with HL-60, in the test on MGC-803, in the test with HCT-116, in the test on K562 and with A549 was inactive.

Consider `CS[C@@]12C[C@@H]3C(=O)C=C[C@H](O)[C@H]3N1C(=O)[C@]1(SC)C[C@@H]3C(=O)C=C[C@H](O)[C@H]3N1C2=O`, for which the IC50 is 3.5 µM in the test with HL-60; 4.2 µM in the test on MGC-803; 4 µM in the test on HCT-116; over 10 µM in the test with K562; over 10 µM with A549.

With `CS[C@@]12CC3=CC=C[C@H](O)[C@H]3N1C(=O)/C(=C/c1ccccc1)NC2=O`, the outcome in the test on HL-60, with MGC-803, with HCT-116, in the test on K562 and in the test on A549 was inactive.

With `CS[C@@]1(Cc2ccccc2)NC(=O)[C@]2(SC)CC3=CC=C[C@H](O)[C@H]3N2C1=O`, the IC50 with HL-60 was over 10 µM; with MGC-803, 8.5 µM; in the test with HCT-116 it was over 10 µM; with K562, over 10 µM; in the test with A549 it was over 10 µM.

For the molecule `O=C1C=C[C@H](O)[C@@H]2[C@@H]1C[C@@]13SS[C@]4(C[C@@H]5C(=O)C=C[C@H](O)[C@H]5N4C1=O)C(=O)N23` [EPICORAZINE A], the IC50 stood at 0.05 µM in the test on HL-60; 2.7 µM in the test on MGC-803; 0.33 µM in the test with HCT-116; 1.5 µM in the test on K562; 2.3 µM in the test on A549.

For the molecule `O=C1C[C@H]2S[C@@]34C[C@@H]1[C@@H]([C@H]2O)N3C(=O)[C@@]12C[C@H]3C(=O)[C@@H](S1)[C@H](O)[C@H](O)[C@H]3N2C4=O`, the result with HL-60, in the test with MGC-803, with HCT-116, in the test with K562 and in the test on A549 was inactive.

For `COc1cccc2c1C(=O)c1c(O)c3c(c(O)c1C2=O)C[C@@](O)(C(=O)CO)C[C@@H]3O[C@H]1C[C@H](N)[C@H](O)[C@H](C)O1` [DOXORUBICIN], the 50% inhibitory concentration (IC50) stood at 0.17 µM with MGC-803 and 0.16 µM with A549.

With `O=C1C[C@H](O)[C@H](O)[C@@H]2[C@H]1C[C@@]13SS[C@]4(C[C@H]5C(=O)C[C@H](O)[C@H](O)[C@H]5N4C1=O)C(=O)N23`, the outcome in the test with HL-60, in the test with MGC-803, in the test with HCT-116, with K562 and in the test with A549 was inactive.

For the molecule `O=C1C[C@@H]2SS[C@@]34C[C@@H]1[C@@H]([C@H]2O)N3C(=O)[C@@]12C[C@H]3C(=O)C[C@H](SS1)[C@H](O)[C@H]3N2C4=O`, the outcome in the test with HL-60, in the test with MGC-803, in the test with HCT-116, in the test on K562 and in the test on A549 was inactive.

`O=C1N2[C@H]3[C@H](C[C@]24SS[C@]12C[C@H]1[C@@H]([C@@H](O)CC[C@@H]1O)N2C4=O)[C@@H](O)CC[C@@H]3O`: the outcome in the test with HL-60, with MGC-803, in the test with HCT-116, in the test on K562 and in the test with A549 was inactive.
